Measured values published in ChEMBL document CHEMBL1944559, “Phosphodiesterase inhibitors. Part 3: Design, synthesis and structure-activity relationships of dual PDE3/4-inhibitory fused bicyclic heteroaromatic-dihydropyridazinones with anti-inflammatory and bronchodilatory activity” (Bioorg Med Chem, 2012).

Experiments:
[1] = biological target: T1, 3',5'-cyclic-AMP phosphodiesterase 4B (Homo sapiens, UniProt Q07343); test: Inhibition of human PDE4B catalytic domain
Outline: (§1)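 IC50 determined in enzyme inhibition assays on the core catalytic domains of PDE3A and PDE4B, following previously reported protocols, from at least three experiments; roflumilast run as positive control.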

[2] = biological target: T2, cGMP-inhibited 3',5'-cyclic phosphodiesterase 3A (Homo sapiens, UniProt Q14432); test: Inhibition of human PDE3A catalytic domain; outline: as §1
Rattus norvegicus = test: Antiinflammatory activity in Wistar rat assessed as inhibition of LPS-induced TNFalpha release at 1 mg/kg, po; assay type: functional
Cavia porcellus [3] = test: Inhibition of histamine-induced bronchoconstriction in Hartley guinea pig at 1 mg/kg, po administered 30 mins prior histamine challenge; assay type: functional
Outline: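 Oral dosing at 1 mg/kg in guinea pigs before histamine challenge, by an established procedure; scored against control as ++ (≥70% inhibition of bronchoconstriction) or + (30–69%).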

Cavia porcellus [4] = test: Inhibition of histamine-induced bronchoconstriction in Hartley guinea pig at 0.1 mg/kg, iv administered 30 mins prior histamine challenge; assay type: functional
Outline: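 Guinea pigs given compound iv at 0.1 mg/kg before histamine challenge; bronchoconstriction measured by an established procedure; result expressed as % inhibition of constriction relative to control.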

[5] = biological target: T1, 3',5'-cyclic-AMP phosphodiesterase 4B; test: Ratio of KCA-1450 IC50 to compound IC50 for human PDE4B catalytic domain
[6] = biological target: T2, cGMP-inhibited 3',5'-cyclic phosphodiesterase 3A; test: Ratio of KCA-1450 IC50 to compound IC50 for human PDE3A catalytic domain

T2 sequence (Q14432 whole entry, the tested form may be a part): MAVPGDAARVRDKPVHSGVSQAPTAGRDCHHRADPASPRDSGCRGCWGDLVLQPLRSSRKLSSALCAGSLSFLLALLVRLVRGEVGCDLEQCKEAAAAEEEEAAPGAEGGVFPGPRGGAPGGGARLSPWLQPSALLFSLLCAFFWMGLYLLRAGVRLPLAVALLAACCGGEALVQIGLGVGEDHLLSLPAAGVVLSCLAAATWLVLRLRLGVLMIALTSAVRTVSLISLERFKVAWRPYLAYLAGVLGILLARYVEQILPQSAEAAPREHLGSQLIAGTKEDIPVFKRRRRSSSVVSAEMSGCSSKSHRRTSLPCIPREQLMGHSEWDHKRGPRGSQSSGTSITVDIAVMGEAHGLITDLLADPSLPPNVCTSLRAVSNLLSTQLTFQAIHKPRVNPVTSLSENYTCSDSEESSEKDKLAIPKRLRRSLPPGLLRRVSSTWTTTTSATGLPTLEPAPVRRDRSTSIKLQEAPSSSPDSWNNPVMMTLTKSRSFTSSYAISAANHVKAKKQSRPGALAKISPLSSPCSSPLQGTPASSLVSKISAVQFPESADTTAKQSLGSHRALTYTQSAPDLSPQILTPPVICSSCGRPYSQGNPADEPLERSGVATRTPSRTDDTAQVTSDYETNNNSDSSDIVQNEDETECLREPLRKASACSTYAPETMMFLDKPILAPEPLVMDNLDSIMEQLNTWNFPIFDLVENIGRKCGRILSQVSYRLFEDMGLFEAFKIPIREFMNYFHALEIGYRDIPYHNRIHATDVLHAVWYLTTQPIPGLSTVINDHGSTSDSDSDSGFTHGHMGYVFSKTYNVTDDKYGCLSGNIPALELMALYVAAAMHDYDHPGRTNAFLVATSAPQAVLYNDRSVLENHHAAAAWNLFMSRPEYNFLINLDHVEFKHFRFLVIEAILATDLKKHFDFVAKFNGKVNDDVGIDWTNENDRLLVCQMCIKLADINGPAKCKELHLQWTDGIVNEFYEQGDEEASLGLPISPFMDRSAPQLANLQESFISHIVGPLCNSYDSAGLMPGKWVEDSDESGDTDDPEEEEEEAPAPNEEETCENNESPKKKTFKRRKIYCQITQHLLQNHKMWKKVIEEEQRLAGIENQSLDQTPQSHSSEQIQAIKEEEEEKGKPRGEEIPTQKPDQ
T1 sequence (Q07343 whole entry, the tested form may be a part): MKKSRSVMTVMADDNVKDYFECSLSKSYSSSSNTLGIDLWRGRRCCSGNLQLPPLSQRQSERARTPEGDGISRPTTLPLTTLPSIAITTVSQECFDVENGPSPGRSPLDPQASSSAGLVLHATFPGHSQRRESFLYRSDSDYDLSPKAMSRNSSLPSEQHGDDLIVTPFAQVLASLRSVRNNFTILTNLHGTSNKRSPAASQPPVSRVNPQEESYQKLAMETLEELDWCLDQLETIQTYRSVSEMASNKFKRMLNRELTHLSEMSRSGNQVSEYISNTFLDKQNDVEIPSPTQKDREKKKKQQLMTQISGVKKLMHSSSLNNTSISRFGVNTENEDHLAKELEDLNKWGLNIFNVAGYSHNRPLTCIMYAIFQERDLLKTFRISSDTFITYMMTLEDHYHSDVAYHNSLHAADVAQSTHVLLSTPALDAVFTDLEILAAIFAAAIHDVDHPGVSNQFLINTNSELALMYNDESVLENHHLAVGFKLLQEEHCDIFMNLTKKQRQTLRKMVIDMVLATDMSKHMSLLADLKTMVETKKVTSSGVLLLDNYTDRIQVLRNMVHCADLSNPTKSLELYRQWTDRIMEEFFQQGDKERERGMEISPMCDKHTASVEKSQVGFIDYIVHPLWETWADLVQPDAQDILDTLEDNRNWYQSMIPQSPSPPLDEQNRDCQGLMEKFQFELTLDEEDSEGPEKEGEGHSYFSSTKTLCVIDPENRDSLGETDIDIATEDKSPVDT

Row | IC50 [1] | IC50 [2] | Ratio IC50 [5] | Ratio IC50 [6] | SMILES | inhibition in vivo at 1 mg/kg (Rattus norvegicus) | inhibition in vivo at 1 mg/kg (Cavia porcellus [3]) | inhibition in vivo at 0.1 mg/kg (Cavia porcellus [4])
1 | 430 nM | 10.2 µM | – | – | COc1ccc(C2=NNC(=O)CC2C)c2nc(C(F)(F)F)nn12 (racemic) | – | – | –
2 | 260 nM | 1.45 µM | – | – | COc1ccc(C2=NNC(=O)CC2C)n2cc(C(F)(F)F)nc12 (racemic) | 62% | > 30% | 99%
3 | 1010 nM | 5.74 µM | – | – | COc1ccc(C2=NNC(=O)CC2C)c2oc(C(F)(F)F)nc12 (racemic) | – | – | –
4 | 1520 nM | 6.43 µM | – | – | COc1ccc(C2=NNC(=O)CC2C)c2nc(C(F)(F)F)oc12 (racemic) | – | – | –
5 | 21 nM | 0.15 µM | 3 | 16 | COc1ccc(C2=NNC(=O)CC2C)c2sc(C(F)(F)F)nc12 (racemic) | 80% | ≥ 70% | 97%
6 | 280 nM | 2.85 µM | – | – | COc1ccc(C2=NNC(=O)CC2C)c2cc(C(F)(F)F)sc12 (racemic) | – | – | 17%
7 | 350 nM | 0.97 µM | – | 2.5 | COc1ccc(C2=NNC(=O)CC2C)c2ccc(C(F)(F)F)nc12 (racemic) | 68% | ≥ 70% | 99%
8 | 300 nM | 22.2 µM | – | – | COc1ccc(C2=NNC(=O)CC2C)c2[nH]c(C(F)(F)F)nc12 (racemic) | – | – | –
9 | 380 nM | 19.8 µM | – | – | COc1ccc(C2=NNC(=O)CC2C)c2cc(C(F)(F)F)oc12 (racemic) | – | – | –

Row | SMILES | IC50 [1] | IC50 [2] | Ratio IC50 [5] | Ratio IC50 [6] | inhibition in vivo at 1 mg/kg (Rattus norvegicus) | inhibition in vivo at 1 mg/kg (Cavia porcellus [3]) | inhibition in vivo at 0.1 mg/kg (Cavia porcellus [4])
10 | CCc1cc2c(C3=NNC(=O)CC3C)ccc(OC)n2c1 (racemic) | 3490 nM | 20.7 µM | – | – | – | – | –
